Results from ChEMBL document CHEMBL1145409, “New sst4/5-selective somatostatin peptidomimetics based on a constrained tryptophan scaffold” (J Med Chem, 2007).

Tests used:
[1] = molecular target: Somatostatin receptor type 3 (Homo sapiens, UniProt P32745); assay: Displacement of [125I][Leu8-D-Trp22, Tyr25]-SRIF28 from human SST3 receptor
How it was run: (§1)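 Membrane pellets from CHO-K1 or CCL39 cells stably expressing the human receptor subtype, cut as 20 µm sections on slides for receptor autoradiography. Full displacement of [125I]-[Leu8,D-Trp22,Tyr25]-SRIF-28 by unlabeled compound at 0.1–1000 nmol/L, SRIF-28 run in parallel. Quantified by image analysis against calibrated isotope tissue standards to give IC50; mean ± SEM of 2–4 independent repetitions.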

[2] = molecular target: Somatostatin receptor type 2 (Homo sapiens, UniProt P30874); assay: Displacement of [125I][Leu8-D-Trp22, Tyr25]-SRIF28 from human SST2 receptor; how it was run: as §1
[3] = molecular target: Somatostatin receptor type 4 (Homo sapiens, UniProt P31391); assay: Displacement of [125I][Leu8-D-Trp22, Tyr25]-SRIF28 from human SST4 receptor; how it was run: as §1
[4] = molecular target: Somatostatin receptor type 1 (Homo sapiens, UniProt P30872); assay: Displacement of [125I][Leu8-D-Trp22, Tyr25]-SRIF28 from human SST1 receptor; how it was run: as §1
[5] = molecular target: T1, Somatostatin receptor type 5 (Homo sapiens, UniProt P35346); assay: Displacement of [125I][Leu8-D-Trp22, Tyr25]-SRIF28 from human SST5 receptor; how it was run: as §1
[6] = molecular target: T1, Somatostatin receptor type 5; assay: Agonist activity at human SST5 receptor expressed in CHOK1 cells assessed as effect on forskolin-induced cAMP production; format: functional, cell-based, CHO-K1
How it was run: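 Stably transfected sst5 CHO-K1 cells preincubated 30 min at 37 °C in medium with 0.5 mM IBMX, then 30 min at 37 °C with 0.5 mM IBMX, with or without 10 µM forskolin and graded compound concentrations. Cells lysed; cAMP measured by scintillation proximity assay, expressed as % stimulation over nonstimulated level. EC50 from nonlinear regression of dose-response curves; three experiments, triplicate wells.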

Sequence of Somatostatin receptor type 1 (P30872 whole entry): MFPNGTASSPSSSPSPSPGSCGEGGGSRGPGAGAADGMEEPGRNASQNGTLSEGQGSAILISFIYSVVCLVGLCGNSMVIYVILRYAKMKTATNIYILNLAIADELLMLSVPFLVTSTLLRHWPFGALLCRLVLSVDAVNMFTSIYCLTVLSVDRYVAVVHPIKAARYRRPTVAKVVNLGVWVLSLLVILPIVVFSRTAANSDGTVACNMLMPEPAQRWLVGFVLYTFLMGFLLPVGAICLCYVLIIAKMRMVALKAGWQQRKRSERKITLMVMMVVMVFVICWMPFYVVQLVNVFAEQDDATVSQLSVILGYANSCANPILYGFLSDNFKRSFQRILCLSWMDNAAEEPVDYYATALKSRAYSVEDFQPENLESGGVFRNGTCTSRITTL
Sequence of Somatostatin receptor type 2 (P30874 whole entry): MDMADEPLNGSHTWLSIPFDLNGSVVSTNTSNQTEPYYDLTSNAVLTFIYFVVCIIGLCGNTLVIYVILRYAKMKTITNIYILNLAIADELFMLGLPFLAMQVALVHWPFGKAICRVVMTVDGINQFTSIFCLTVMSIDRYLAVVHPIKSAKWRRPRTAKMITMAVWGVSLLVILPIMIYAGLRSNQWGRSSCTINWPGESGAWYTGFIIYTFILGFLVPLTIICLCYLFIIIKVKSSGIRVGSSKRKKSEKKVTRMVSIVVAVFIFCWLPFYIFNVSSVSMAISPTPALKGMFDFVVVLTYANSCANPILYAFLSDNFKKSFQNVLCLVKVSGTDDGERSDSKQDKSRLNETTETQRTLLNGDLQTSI
Sequence of Somatostatin receptor type 4 (P31391 whole entry): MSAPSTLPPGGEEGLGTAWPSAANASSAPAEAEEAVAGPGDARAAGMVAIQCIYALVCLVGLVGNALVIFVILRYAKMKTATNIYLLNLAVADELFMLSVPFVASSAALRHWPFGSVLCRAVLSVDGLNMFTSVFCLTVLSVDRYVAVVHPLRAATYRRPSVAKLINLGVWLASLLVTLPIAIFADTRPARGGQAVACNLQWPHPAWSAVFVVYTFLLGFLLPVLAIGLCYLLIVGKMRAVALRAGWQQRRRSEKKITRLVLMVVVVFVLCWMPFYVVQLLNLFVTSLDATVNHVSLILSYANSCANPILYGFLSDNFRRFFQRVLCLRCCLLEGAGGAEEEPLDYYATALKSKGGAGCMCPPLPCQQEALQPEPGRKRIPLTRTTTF
T1 sequence (P35346 whole entry): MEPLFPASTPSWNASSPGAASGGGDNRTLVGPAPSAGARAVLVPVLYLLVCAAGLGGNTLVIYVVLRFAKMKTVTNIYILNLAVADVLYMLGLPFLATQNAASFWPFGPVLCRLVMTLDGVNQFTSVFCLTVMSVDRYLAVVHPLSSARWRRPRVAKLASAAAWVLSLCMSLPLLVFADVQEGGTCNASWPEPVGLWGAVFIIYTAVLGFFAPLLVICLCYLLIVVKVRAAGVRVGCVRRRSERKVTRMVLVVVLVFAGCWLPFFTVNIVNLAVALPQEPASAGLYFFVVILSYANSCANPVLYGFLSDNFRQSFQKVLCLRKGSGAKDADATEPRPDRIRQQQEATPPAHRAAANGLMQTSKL
Sequence of Somatostatin receptor type 3 (P32745 whole entry): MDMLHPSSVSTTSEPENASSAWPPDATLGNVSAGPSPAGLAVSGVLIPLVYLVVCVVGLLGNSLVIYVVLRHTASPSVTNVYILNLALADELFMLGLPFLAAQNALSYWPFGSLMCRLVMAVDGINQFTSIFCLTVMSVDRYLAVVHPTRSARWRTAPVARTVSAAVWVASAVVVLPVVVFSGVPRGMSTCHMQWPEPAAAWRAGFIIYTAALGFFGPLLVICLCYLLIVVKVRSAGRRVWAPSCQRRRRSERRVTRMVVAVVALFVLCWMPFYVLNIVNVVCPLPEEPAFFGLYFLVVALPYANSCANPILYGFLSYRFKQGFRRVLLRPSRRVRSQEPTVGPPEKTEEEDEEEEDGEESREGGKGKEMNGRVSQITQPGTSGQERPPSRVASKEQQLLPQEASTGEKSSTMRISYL

Row | Compound | IC50 [1] [nM] | IC50 [2] [nM] | IC50 [3] [nM] | IC50 [4] [nM] | IC50 [5] [nM] | EC50 [6] [nM]
1 | NCCCC[C@@H](C(=O)NCc1ccccc1)N1Cc2[nH]c3ccccc3c2C[C@@H](NC(=O)CC(c2ccccc2)c2ccccc2)C1=O | 694 | 103 | 73 | 89 | 8 | 
2 | NCCCCCN1Cc2[nH]c3ccccc3c2C[C@@H](NC(=O)CC(c2ccccc2)c2ccccc2)C1=O | > 1000 | 357 | 129 | > 1000 | 318 | 
3 | NCCCC[C@@H](C(=O)NCc1ccccc1)N1Cc2[nH]c3ccccc3c2C[C@@H](NC(=O)Cc2ccccc2)C1=O | 251 | 83 | 3.3 | 233 | 1.2 | 13
4 | NCCCCCN1Cc2[nH]c3ccccc3c2C[C@@H](NC(=O)Cc2ccccc2)C1=O | > 1000 | > 1000 | 75 | > 1000 | 245 | 
